16 molecules from ChEMBL document CHEMBL1157930, “Design, synthesis, biological evaluation and computational investigation of novel inhibitors of dihydrofolate reductase of opportunistic pathogens” (Bioorg Med Chem, 2010) can be followed below.

A short description of experiment [1]: Selectivity ratio of IC50 for rat liver DHFR to IC50 for Mycobacterium avium DHFR. Put shortly:
(§1)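 The ratio is rat liver DHFR IC50 divided by pathogen DHFR IC50. Both IC50s come from triplicate continuous spectrophotometric assays following NADPH oxidation at 37 °C, with substrate and cofactor saturating.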

Experiment [2] deals with T1, Dihydrofolate reductase (Rattus norvegicus) (UniProt Q920D2).
T1 sequence (whole entry): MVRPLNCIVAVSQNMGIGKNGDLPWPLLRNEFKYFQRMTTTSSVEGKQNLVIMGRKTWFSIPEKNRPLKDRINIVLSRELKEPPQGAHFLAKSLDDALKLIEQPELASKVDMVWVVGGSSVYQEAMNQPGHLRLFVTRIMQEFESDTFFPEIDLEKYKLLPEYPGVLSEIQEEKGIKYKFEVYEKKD
Briefly: Inhibition of rat liver DHFR at IC50 by continuous spectrophotometric assay. In short, it runs like this: (§2)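 Continuous spectrophotometric assay of pathogen (pc, tg, ma) or rat liver DHFR. NADPH oxidation was followed at 340, at 37 °C, with substrate and cofactor both saturating. […]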

A short description of experiment [3]: Selectivity ratio of IC50 for rat liver DHFR to IC50 for Toxoplasma gondii DHFR. In short, it runs like this:
as §1

Experiment [4] has as its target T2, Bifunctional dihydrofolate reductase-thymidylate synthase (Toxoplasma gondii) (UniProt Q07422).
T2 sequence (whole entry): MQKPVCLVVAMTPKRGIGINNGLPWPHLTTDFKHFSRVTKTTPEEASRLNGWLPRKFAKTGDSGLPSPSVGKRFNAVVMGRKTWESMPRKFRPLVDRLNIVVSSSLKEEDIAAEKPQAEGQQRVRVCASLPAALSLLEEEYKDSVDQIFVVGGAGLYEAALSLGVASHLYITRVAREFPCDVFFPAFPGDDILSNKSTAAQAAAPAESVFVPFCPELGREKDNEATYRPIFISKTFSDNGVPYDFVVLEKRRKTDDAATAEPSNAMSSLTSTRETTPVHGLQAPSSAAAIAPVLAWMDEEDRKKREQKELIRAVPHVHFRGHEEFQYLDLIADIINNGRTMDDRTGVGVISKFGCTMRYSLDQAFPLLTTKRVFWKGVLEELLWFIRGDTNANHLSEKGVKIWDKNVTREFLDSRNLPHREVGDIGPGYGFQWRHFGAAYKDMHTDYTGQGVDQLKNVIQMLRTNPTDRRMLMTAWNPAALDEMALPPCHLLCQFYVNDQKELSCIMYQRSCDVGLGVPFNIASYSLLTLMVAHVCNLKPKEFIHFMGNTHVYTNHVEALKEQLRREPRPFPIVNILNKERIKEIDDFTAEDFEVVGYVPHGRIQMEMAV
The experiment can be described thus: Inhibition of Toxoplasma gondii DHFR by continuous spectrophotometric assay. In short, it runs like this:
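Toxoplasma gondii DHFR was assayed continuously by spectrophotometry, following NADPH oxidation at 340 at 37 °C with saturating substrate and cofactor, in triplicate. […]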

A short description of experiment [5]: Selectivity ratio of IC50 for rat liver DHFR to IC50 for Pneumocystis carinii DHFR. In short, it runs like this:
as §1

Experiment [6] deals with T3, Dihydrofolate reductase (Mycobacterium avium) (UniProt O30463).
T3 sequence (whole entry): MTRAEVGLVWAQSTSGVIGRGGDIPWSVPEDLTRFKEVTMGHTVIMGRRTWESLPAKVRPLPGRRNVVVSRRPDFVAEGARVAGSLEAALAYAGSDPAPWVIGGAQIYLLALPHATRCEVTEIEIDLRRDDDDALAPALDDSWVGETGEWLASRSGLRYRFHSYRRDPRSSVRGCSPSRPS
Briefly: Inhibition of Mycobacterium avium DHFR at IC50 by continuous spectrophotometric assay. Put shortly: as §2

Experiment [7] has as its target T4, Dihydrofolate reductase (Pneumocystis carinii) (UniProt P16184).
T4 sequence (whole entry): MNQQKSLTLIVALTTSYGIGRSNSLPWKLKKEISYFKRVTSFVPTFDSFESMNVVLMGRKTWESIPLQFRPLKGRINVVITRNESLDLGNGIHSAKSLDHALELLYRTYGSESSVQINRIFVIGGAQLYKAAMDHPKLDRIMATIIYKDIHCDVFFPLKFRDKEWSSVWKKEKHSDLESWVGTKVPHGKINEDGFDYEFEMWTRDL
Briefly: Inhibition of Pneumocystis carinii DHFR at IC50 by continuous spectrophotometric assay. Put shortly:
as §2

For experiment [8], the target named is T2, Bifunctional dihydrofolate reductase-thymidylate synthase (Toxoplasma gondii). Briefly: Inhibition of Toxoplasma gondii DHFR at IC50 by continuous spectrophotometric assay. On the set-up: concentration or dose not given beside the values. In short, it runs like this: as §2

Where only a bound is given, the exact number is not on record here.

What is called inhibition is the change of the read-out against control, counted positive when it falls. For `Nc1ncc(CN2c3ccccc3C=Cc3ccccc32)c(N)n1`, the Ratio IC50 was greater than 20 in experiment [1] and greater than 16 in experiment [3]. Moreover, the inhibition in experiment [2] came to 15%. This molecule also yielded an Activity in experiment [4] of 8.07 µM. Also, the IC50 selectivity ratio (rat liver / P. carinii DHFR) in experiment [5] was greater than 5.

In the case of `Nc1ncc(CNc2cccc3ccccc23)c(N)n1`, the Ratio IC50 in experiment [3] worked out at 5.78. Also, in experiment [6], the inhibition was found to be 9%. The molecule also showed an Activity in experiment [4] of 22.1 µM. Also, the IC50 selectivity ratio (rat liver / P. carinii DHFR) in experiment [5] was 0.85.

Consider `Nc1ncc(CSc2nc3ccccc3o2)c(N)n1`, for which the values for the Ratio IC50 in experiment [1] and in experiment [3] were 22.5 and 3.25, respectively. The Activity in experiment [4] was determined as 160 µM. Besides, in experiment [5], the IC50 selectivity ratio (rat liver / P. carinii DHFR) worked out at 14.5.

Take `COc1ccc(C(=O)/C=C/c2cnc(N)nc2N)cc1`: the results for the inhibition in experiment [7], in experiment [6] and in experiment [8] were 4%, 14% and 15%, respectively. In experiment [4], this molecule gave an Activity of 151 µM.

Take `Nc1ncc(COS(=O)(=O)c2ccc3ccccc3c2)c(N)n1`: the inhibition in experiment [2] is 0%; in experiment [6], 15%; in experiment [8], 13%. The same molecule had an Activity in experiment [4] of 124 µM. In addition, in experiment [5], the IC50 selectivity ratio (rat liver / P. carinii DHFR) is greater than 15.7.

For the molecule `Nc1cc(OCCN2c3ccccc3C=Cc3ccccc32)nc(N)n1`, the Ratio IC50 in experiment [1] was greater than 51.4; in experiment [3], greater than 35.8. This molecule gave an inhibition in experiment [2] of 39%. For the same molecule, the Activity in experiment [4] was found to be 3.35 µM.

Take `COc1cc(COc2cc(N)nc(N)n2)cc(OC)c1OC`: the inhibition in experiment [2] amounted to 12%; in experiment [7], 0%; in experiment [6], 12%; in experiment [8], 10%. In addition, in experiment [4], the Activity is 145 µM.

For `Nc1nc(N)nc(CN2c3ccccc3Sc3ccc(Cl)cc32)n1`, the inhibition came to 8% in experiment [2] and 5% in experiment [6]. This molecule yielded an Activity in experiment [4] of 397 µM.

As for `Nc1nc(N)c2cc(COC(=O)c3c4ccccc4cc4ccccc34)ccc2n1`, the Ratio IC50 in experiment [1] was found to be 0.21; in experiment [3] it was 0.31. Moreover, the Activity in experiment [4] was found to be 0.67 µM. For the same molecule, the IC50 selectivity ratio (rat liver / P. carinii DHFR) in experiment [5] was 0.43.

Consider `Nc1nc(N)nc(CN2c3ccccc3Sc3ccccc32)n1`, for which the inhibition in experiment [2] was 16%; in experiment [6] it was 4%; in experiment [8] it was 15%. Also, in experiment [4], the Activity turned out to be 143 µM.

On to `Cc1ccc(COc2ccc(C(=O)/C=C/c3cnc(N)nc3N)cc2)cc1`, for which the inhibition in experiment [2] worked out at 0%; in experiment [7], 2%; in experiment [6], 4%; in experiment [8] it was 10%. The molecule further gave an Activity in experiment [4] of 117 µM.

On to `CN(Cc1cnc(N)nc1N)c1cccc2ccccc12`, for which the Ratio IC50 in experiment [1] was determined as 209; in experiment [3] it was 52.7. This molecule also returned an Activity in experiment [4] of 3.49 µM. Further, the IC50 selectivity ratio (rat liver / P. carinii DHFR) in experiment [5] was 4.79.

Turning to `Nc1nc(N)nc(CN2c3ccccc3CCc3ccccc32)n1`, the inhibition in experiment [2] is 0%; in experiment [6] it was 9%; in experiment [8] it was 10%. This molecule also showed an Activity in experiment [4] of 140 µM.

Take `Nc1nc(N)c2nc(CN3c4ccccc4C=Cc4ccccc43)cnc2n1`: the Ratio IC50 in experiment [1] amounted to 367; in experiment [3] it was 102. In experiment [4], this molecule had an Activity of 0.043 µM.

Consider `COc1ccc(NCc2cnc(N)nc2N)cc1`, for which the inhibition in experiment [2] came to 0%; in experiment [6], 0%; in experiment [8], 7%. The Activity in experiment [4] stood at 44 µM.

As to `Nc1ncc(CN2c3ccccc3CCc3ccccc32)c(N)n1`, the Ratio IC50 in experiment [1] was found to be 14.4; in experiment [3], 11.5. This molecule also displayed an Activity in experiment [4] of 0.14 µM. In addition, the IC50 selectivity ratio (rat liver / P. carinii DHFR) in experiment [5] is 1.89.
